APJ ag: activates the human apelin receptor APJ | P35414 | CHO-K1 APJ PathHunter beta-arrestin, luminescence; 0% DMSO wells, 100% apelin | activation, % at 20 µM | 330,000 compounds, 0.11% hits | AID 2520;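 active = activation more than six SD over the plate average, tested at 20 µM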
Target sequence (P35414 whole entry, looked up): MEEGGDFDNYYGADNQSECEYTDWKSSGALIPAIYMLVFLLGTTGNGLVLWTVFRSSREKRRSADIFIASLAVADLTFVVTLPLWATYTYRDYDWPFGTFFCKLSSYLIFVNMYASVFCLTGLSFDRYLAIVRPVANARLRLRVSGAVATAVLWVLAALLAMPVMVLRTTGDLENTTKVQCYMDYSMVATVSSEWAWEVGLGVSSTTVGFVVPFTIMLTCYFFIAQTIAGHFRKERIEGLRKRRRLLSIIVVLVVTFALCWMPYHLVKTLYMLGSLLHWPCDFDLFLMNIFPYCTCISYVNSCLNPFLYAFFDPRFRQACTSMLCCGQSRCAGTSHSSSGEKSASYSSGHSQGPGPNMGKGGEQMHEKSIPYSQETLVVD
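Assay system: engineered CHO-K1 APJ arrestin reporter cells; Amount: 1000 CHO-K1 reporter cells seeded per well; Dosing: one dose, 20 µM compound, 1% DMSO; Times: compound stimulation 90 min at 25 °C, detection 60 min; Measured by: luminescent beta-gal fragment complementation, chemiluminescent substrate; Read-out: APJ–arrestin association signal; Controls: DMSO vs Apelin-13 10 nM.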
EBI2 block: EBI2 (human) antagonism | P32249 | EBI2 beta-arrestin recruitment, luminescence, 7a,25-OHC stimulated | inhibition, % at 5 µM | 360,000 compounds, 0.81% hits | AID 651636; in the data active = inhibition above about 38%;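 note: enzyme fragment complementation signal reports receptor beta-arrestin coupling in cells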
m5-HT2A agonist: activates the mouse 5-HT2A serotonin receptor; P35363; 360,000 compounds, 0.66% hits; CHO-K1 mHTR2A beta-arrestin complementation, luminescence; percent of 30 µM serotonin response; activation, % at 7.6 µM;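 active = activation above a run cutoff, the mean activation of all tested compounds plus 3 SD, cut at about 14% in these data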
CXCR6 inh: blocks human CXCR6 beta-arrestin recruitment; inhibition, % at 20 µM; AID 602244; CHO-K1 PathHunter CXCR6 beta-arrestin, luminescence; 360,000 compounds, 0.36% hits; O00574; in the data active = inhibition above about 34%, passing the limit was not always enough;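 note: antagonist mode with CXCL16 agonist at 10 nM final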
APJ antag: APJ receptor antagonism; inhibition, % at 20 µM; AID 2521; CHO-K1 APJ beta-arrestin complementation, luminescence; 330,000 compounds, 0.32% hits; P35414;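 active = inhibition above about 40% at 20 µM, limit read from the data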;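 note: cells challenged with 10 nM apelin-13 agonist together with compound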
CCR6 antagonist: blocks CCL20-driven beta-arrestin recruitment at human CCR6. P51684. inhibition, % at 20 µM. CHO-K1 CCR6 PathHunter beta-arrestin, luminescence, CCL20-stimulated. 340,000 compounds, 0.49% hits. AID 493098;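 active = compounds whose inhibition of the agonist-driven luminescence signal at 20 µM reaches about 50%, limit read from the data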;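 note: cells stimulated with CCL20 at 14 nM final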
EBI2 antag conf: confirmation of human EBI2 receptor antagonists; inhibition, % at 5 µM; shares compounds with EBI2 block; 2,400 compounds, 29% hits; EBI2 beta-arrestin luminescence, 7a,25-OHC antagonism; AID 651997;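 active = inhibition of at least 50%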
EBI2 ag: EBI2 agonism counter-screen; shares compounds with EBI2 block; EBI2-expressing cells, agonist mode, luminescence, 60 min; 0% vehicle, 100% 7α,25-dihydroxycholesterol control; activation, % at 5 µM; 2,400 tested, under 10 active; AID 652000;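 active = activation of at least 50%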
bGal cs: inhibits E. coli beta-galactosidase, counter-screen for EBI2 antagonists | shares compounds with EBI2 block | purified beta-galactosidase, luminescent Galacton Star, 15 min | inhibition, % at 5 µM | 2,400 compounds, 1% hits;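 active = replicate-average signal at least 3 plate SD below neutral wells, shown as high inhibition, flagging enzyme-inhibiting false positives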;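 note: higher means stronger loss of beta-gal luminescence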
Of the large screens only hits and unclear results are named; the others gave an inactive call (follow-up assays come after a bar, where shown). An excerpt weighted towards active compounds, which were near 2.1% of everything screened.

Cc1cc(Cl)c(OCCCN2CCCCC2)c(Br)c1	none
CCc1ccc(CCC(=O)N2CCN(S(=O)(=O)c3ccc(Br)cc3)CC2)cc1	EBI2 block 88 (no result: APJ ag, APJ antag, CCR6 antagonist) | EBI2 antag conf 52 | EBI2 ag inactive | bGal cs inactive
OC(CC1CC12c1ccccc1-c1ncccc12)(c1ccccc1)c1ccccc1 (configuration not stated)	EBI2 block 47.1 | EBI2 antag conf inactive | EBI2 ag inactive | bGal cs inactive
O=C1C=C(c2cc(Cl)cc(Cl)c2)C[C@@H](c2ccc(F)cc2)C1	EBI2 block 48 | EBI2 antag conf inactive | EBI2 ag inactive | bGal cs inactive
COC(=O)c1nc(NC(=O)C(C)C)n[nH]1	none
Cc1ccc(C(=O)CNc2ccc(Cl)cc2)cc1	EBI2 block 57, CXCR6 inh 53, APJ antag 102, CCR6 antagonist 71 | EBI2 antag conf 76 | EBI2 ag inactive | bGal cs inactive
COc1cc(NC(=O)Cn2ncc(Cl)c(Cl)c2=O)c(C)cc1[N+](=O)[O-]	none (no result: APJ ag, APJ antag)
O=C(NCC1CCCN(C(=O)c2cc(Cl)ccc2F)C1)c1ccc(F)cc1 (configuration not stated)	none
O=C(/C=C/c1ccco1)N1CCN(C/C=C/c2ccccc2)CC1	EBI2 block 63 | EBI2 antag conf inactive | EBI2 ag inactive | bGal cs inactive
O=C(Nc1nc(-c2ccccc2)cs1)C1CCCN(S(=O)(=O)c2cccc([N+](=O)[O-])c2)C1 (configuration not stated)	none
Cc1ccc(S(=O)(=O)N2CCN(C(=O)c3ccc(S(=O)(=O)N4CCCC4)cc3)CC2)cc1	none
O=C(CCCCn1c(=S)[nH]c2ccsc2c1=O)NCc1ccc2c(c1)OCO2	none
CC1CCN(C2=NC(=O)/C(=C/c3cn(-c4ccccc4)nc3-c3cccc(S(=O)(=O)N(C)C)c3)S2)CC1	EBI2 block 48 | EBI2 antag conf inactive | EBI2 ag inactive | bGal cs inactive
COc1ccc(CCC(=O)N2CCN(S(=O)(=O)c3ccc4ccccc4c3)CC2)cc1	EBI2 block 64 | EBI2 antag conf inactive | EBI2 ag inactive | bGal cs inactive
O=C(COC(=O)/C=C/c1cccc(C(F)(F)F)c1)Nc1ccc(Cl)cn1	none
Cc1ccc(N2CC(C(=O)Nc3ccc(S(=O)(=O)N4CCCC4)cc3)CC2=O)cc1 (configuration not stated)	EBI2 block 55.2 | EBI2 antag conf inactive | EBI2 ag inactive | bGal cs inactive
COc1ccc(NC(=O)C2CCC(CNS(=O)(=O)c3cccs3)CC2)cc1 (configuration not stated)	EBI2 block 47 | EBI2 antag conf inactive | EBI2 ag inactive | bGal cs inactive
Cn1nnc2c[n+](CC(=O)c3ccc4ccccc4c3)cc(Br)c21	EBI2 block 66 | EBI2 antag conf 67 | EBI2 ag inactive | bGal cs inactive
O=C(NC(=S)Nc1ccc(Oc2ccccc2)cc1)c1ccc(Cl)cc1	none
O=C(NC1CC2CCCC(C1)N2Cc1ccccc1)c1cccc(Cl)c1 (configuration not stated)	none
CCN(CC)CCNC(=O)c1ccc2c(c1NCCO)C(=O)c1ccccc1C2=O	none
S=c1nccc(-c2ccc3c(c2)CCO3)[nH]1	none
COc1cc(/C=N/OCC(=O)NC23CC4CC(CC(C4)C2)C3)ccc1OCc1ccccc1	EBI2 block 45 | EBI2 antag conf inactive | EBI2 ag inactive | bGal cs inactive
COc1ccc(NC2=CC(=O)CC(c3ccccc3)C2)cc1 (configuration not stated)	EBI2 block 52 | EBI2 antag conf inactive | EBI2 ag inactive | bGal cs inactive
CC(C)(C)c1nnc(N/N=C/c2ccc(Br)cc2)n(N)c1=O	EBI2 block 92 | EBI2 antag conf 80 | EBI2 ag inactive | bGal cs inactive
Cc1cccc(OCC(=O)Nc2ccccc2N2CCCCC2)c1	EBI2 block 53 | EBI2 antag conf inactive | EBI2 ag inactive | bGal cs inactive
COc1ccc(C(=O)NCCc2c[nH]c3ccccc23)cc1	none
Cc1ccc(S(=O)(=O)N(C)C)cc1NC(=O)CSc1ncn[nH]1	none
C=C(C)CNC(=S)N/N=C(\C)c1ccc(Cl)s1	none
Cc1ccc(S(=O)(=O)N2CCCN(C(=O)c3ccc(-n4nccc4C)cc3)CC2)cc1	EBI2 block 47 | EBI2 antag conf inactive | EBI2 ag inactive | bGal cs inactive
COc1ccccc1/C=N/NS(=O)(=O)c1ccccc1	none
c1ccc(Cn2cc(CNc3ccccc3)nn2)cc1	EBI2 block 49 | EBI2 antag conf inactive | EBI2 ag inactive | bGal cs inactive
CN(C)C(CNC(=O)Cc1cccc(C(F)(F)F)c1)c1ccccc1 (configuration not stated)	none
Clc1ccc(OCc2nnnn2-c2ccccc2)cc1	EBI2 block 79 | EBI2 antag conf 54 | EBI2 ag inactive | bGal cs inactive
COCCNc1oc(-c2ccccc2Cl)nc1C#N	none
O=C(NCc1ccc(Cl)cc1)C1CCN(S(=O)(=O)c2ccccc2)CC1	EBI2 block 65 | EBI2 antag conf inactive | EBI2 ag inactive | bGal cs inactive
COc1cccc(/C=C/C(=O)N2CCN(S(=O)(=O)c3ccccc3)CC2)c1	EBI2 block 90 (no result: APJ ag, APJ antag, CCR6 antagonist) | EBI2 antag conf 63 | EBI2 ag inactive | bGal cs inactive
COc1cc(Cl)c(CNC[C@H]2O[C@@H](n3cnc4c(N)ncnc43)[C@H](O)[C@@H]2O)c(Cl)c1O	none (no result: APJ ag, APJ antag)
COc1ccccc1CNC(=O)CSc1ccc(Br)cc1	EBI2 block 45 | EBI2 antag conf inactive | EBI2 ag inactive | bGal cs inactive
COc1ccc(C2CC(c3ccccc3)=NN2C(=O)COC(=O)c2cc(S(=O)(=O)N3CCOCC3)ccc2F)cc1 (configuration not stated)	EBI2 block 54.0 | EBI2 antag conf 52.5 | EBI2 ag inactive | bGal cs inactive
O=C(Nc1ccc(Cl)cc1)c1ccc2sc([C@@H]3O[C@H](CO)[C@H](O)[C@H](O)[C@H]3O)nc2c1	none (no result: APJ ag, APJ antag, CCR6 antagonist)
CC(C)N1CC(C(=O)Nc2ccc(S(=O)(=O)N3CCCCC3)cc2)CC1=O (configuration not stated)	none
CC(C)C[C@@H](CN1CCC[C@@H]1CN1C(=S)NC[C@@H]1Cc1ccccc1)N1C[C@H](Cc2ccc(O)cc2)N(CCc2ccccc2)C1=S	EBI2 block 37.5 (no result: APJ ag, APJ antag, CCR6 antagonist) | EBI2 antag conf inactive | EBI2 ag inactive | bGal cs inactive
CCOC(=O)c1c(NC(=O)CN2C(=O)c3ccccc3C2=O)sc(Cc2ccc3c(c2)OCO3)c1C	EBI2 block 65 | EBI2 antag conf inactive | EBI2 ag inactive | bGal cs inactive
CC(C)Sc1nc2sc(-c3ccccc3)cc2c(=O)n1N	EBI2 block 51 | EBI2 antag conf inactive | EBI2 ag inactive | bGal cs inactive
